Compounds with a hit are over-represented: about 2.1% of the library has one in this group of screens.
thrombin 1536: inhibitors of human thrombin. P00734. alpha-thrombin, Boc-VPR-AMC fluorogenic substrate cleavage. inhibition, % at 5 µM. 0.26% of 220,000 active. AID 1046;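 active = inhibition at or above 40%; inactive = inhibition below 40%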
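System: Human alpha-thrombin protein | Medium: pH 7.5 Tris (50 mM) with NaCl 150 mM, Tween 20 0.05% | Times: Enzyme reaction carried out at room temperature | Detection: AMC fluorescence, 355/460 nm | Evaluation: Percent inhibition scaled between no-compound controls and no-enzyme blanks | Benchmarks: Enzyme without compound as high, wells lacking enzyme as low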
EP2 modulator: EP2 receptor (human) modulation; induction, % at 25 µM; AID 940; P43116; EP2-expressing cells, cAMP HTRF FRET, PGE2 co-stimulation; 0.83% of 260,000 active;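 active = compounds whose cAMP rise, as percent of the full-agonist control response, exceeds 60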;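 also: rat C6 glioma line stably carrying human EP2 under a CMV promoter; the protocol text gives 20 µM as final concentration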
Target sequence (P43116 whole entry, looked up): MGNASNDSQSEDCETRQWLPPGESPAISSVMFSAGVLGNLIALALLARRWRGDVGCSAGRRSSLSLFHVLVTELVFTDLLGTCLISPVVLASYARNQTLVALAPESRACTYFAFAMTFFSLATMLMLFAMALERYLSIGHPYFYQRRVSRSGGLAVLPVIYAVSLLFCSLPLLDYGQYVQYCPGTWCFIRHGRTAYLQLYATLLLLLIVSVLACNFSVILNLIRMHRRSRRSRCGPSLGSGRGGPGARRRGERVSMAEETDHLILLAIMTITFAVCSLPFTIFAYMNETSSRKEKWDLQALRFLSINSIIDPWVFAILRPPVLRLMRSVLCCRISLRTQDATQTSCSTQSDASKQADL
FXIIa inh 1536: inhibitors of human coagulation factor XIIa; P00748; purified FXIIa, Boc-QGR-AMC fluorogenic substrate, 2 h; inhibition, % at 5 µM; 0.3% of 220,000 active; in the data active = inhibition above about 40%
FXIa inh 1536: factor XIa (human) inhibition. P03951. purified FXIa, Boc-Glu-Ala-Arg-AMC fluorogenic substrate. inhibition, % at 5 µM. 0.14% of 220,000 active;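 active = inhibition of at least 40%; inactive = inhibition below 40%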;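 also: fluorescence of freed AMC excited at 355 nm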
EP2 antag: inhibitors of human EP2 prostaglandin E2 receptor; 0.52% of 260,000 active; inhibition, % at 25 µM; C6 glioma cells expressing human EP2, cAMP TR-FRET; cells stimulated with saturating PGE2;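 active = percent inhibition above 40 after rounding to a whole number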;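 also: rat C6 glioma host cells with rolipram phosphodiesterase inhibitor present; the protocol text gives 20 µM as final concentration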
hK5 inh: kallikrein 5 (human) inhibition; Q9Y337; recombinant hK5, fluorogenic AMC substrate cleavage; inhibition, % at 5 µM; 0.59% of 210,000 active;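 active = inhibition of 40% or more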
Target sequence (Q9Y337 67-293 limits assumed): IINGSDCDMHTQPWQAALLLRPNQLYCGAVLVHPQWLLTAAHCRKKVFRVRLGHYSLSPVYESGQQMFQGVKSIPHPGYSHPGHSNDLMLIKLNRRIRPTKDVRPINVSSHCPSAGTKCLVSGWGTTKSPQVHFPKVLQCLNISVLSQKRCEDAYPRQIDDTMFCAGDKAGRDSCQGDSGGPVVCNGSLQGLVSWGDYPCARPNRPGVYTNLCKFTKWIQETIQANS
Numbers stand for hits; n = inactive; x = not tested or not shown; ! = a repeat was not active.

SMILES | thrombin 1536 | EP2 modulator | FXIIa inh 1536 | FXIa inh 1536 | EP2 antag | hK5 inh
CCCCOc1ccc(/C(O)=C2/C(=O)C(=O)N(Cc3cccnc3)C2c2ccncc2)c(C)c1 (stereo not given) | n | 61 | n | n | n | n
CCc1cc2ccccc2nc1SCC(=O)Nc1ccccc1C(F)(F)F | x | 61.2 | x | x | n | x
COc1ccc(NC(=O)Cn2nnc(-c3ccccc3NC(=O)c3cnccn3)n2)cc1 | x | n | x | x | n | x
CCn1c(SCC(=O)Nc2cc(C)on2)nc2sc3c(c2c1=O)CCCC3 | n | n | n | n | x | n
O=C(CSc1nnc(-c2cccs2)n1Cc1ccco1)N1CCCC1 | x | n | x | x | n | x
CN(Cc1cc2ccccc2[nH]c1=O)S(C)(=O)=O | n | n | n | n | n | 47
COc1cccc(C(=O)Nc2ccccc2)c1 | n | n | n | n | n | n
N#Cc1c(SCC(=O)O)nc2c(c1-c1cccnc1)CCC2 | x | n | x | x | n | x
CSc1nc(Cc2ccccc2)nc2ccccc12 | n | 62.1 | n | n | n | n
CN(Cc1ccon1)C(=O)CC1C(=O)NCCN1CC1CCCCC1 (stereo not given) | n | n | n | 60.0 | n | n
O=C(NC1CCCC1)C(c1ccccn1)N(C(=O)c1csnn1)C1CCCCC1 (stereo not given) | n | n | n | n | n | n
COCCn1nnnc1C(c1cc2ccc(C)cc2[nH]c1=O)N(Cc1ccccc1)Cc1ccco1 (stereo not given) | x | n | x | x | n | x
CCNc1nc(CC)nc2c1oc1ccccc12 | n | n | n | n | n | n
Cc1ccc(S(=O)(=O)N(Cc2ccco2)Cc2cc3cc(C)cc(C)c3[nH]c2=O)cc1 | x | n | x | x | n | x
O=C(NCc1ccco1)c1ccc2c(c1)CCO2 | n | n | 52 | n | n | 53
COc1ccc(NC(=S)Nc2ccc3nsnc3c2)cc1 | n | n | n | n | 41.7 | n
COc1ccc(Nc2nnc(SC(C(=O)Nc3cc(C)ccc3C)c3ccccc3)s2)cc1 (stereo not given) | n | n | 75 | n | n | n
Cc1nc(Sc2ccccc2)c(C#N)c(C)c1[N+](=O)[O-] | n | 61.0 | n | n | n | n
CCOC(=O)c1c(NC(=O)c2cccs2)sc2c1CCC2 | x | x | x | x | 76.3 | x
COC(=O)c1ccc2nc(NC(=O)CSCC(=O)OCC(=O)c3ccccc3)sc2c1 | n | n | n | n | n | n
C[C@H](Cn1nnc2ccccc21)NC(=O)c1ccncc1 | x | n | x | x | n | x
CC1=C(C(N)=O)C(c2ccccn2)n2nc(-c3ccccc3Cl)nc2N1 (stereo not given) | n | n | n | n | n | 42.9
N=C(N)SCCc1ccc(CCSC(=N)N)cc1 | x | n | x | x | n | x
CSCCC(NC(=O)c1cccc(C)c1)C(=O)OCC(=O)NC(=O)c1cccn1C (stereo not given) | 48 | n | n | n | n | n
COc1cc(/C=N/NC(=O)CSc2cc(C)c(Br)cc2C)ccc1O | n | n | n | n | 41 | n
SMILES | thrombin 1536 | EP2 modulator | FXIIa inh 1536 | FXIa inh 1536 | EP2 antag | hK5 inh
CCOc1ccc2nc(NCCNC(=O)c3ccc(Br)cc3)c(C#N)cc2c1 | x | n | x | x | n | x
COc1cccc(Cn2c3cc(C)sc3c3cnn(CC4CC4)c(=O)c32)c1 | x | n | x | x | x | x
CCOc1ccc2[nH]c(=O)c(C(c3nnnn3C3CCCCC3)N3CCN(C)CC3)cc2c1 (stereo not given) | n | n | 48.3 | n | x | n
Cc1ccc(NC(=O)CSc2nnc(-c3ccccc3Br)n2C)c(Br)c1 | x | n | x | x | n | x
O=S1(=O)OC(c2ccc(O)cc2)(c2ccc(O)cc2)c2ccccc21 | x | n | x | x | 96 | x
Cc1cc(C)cc(NC(=O)c2ccc([N+](=O)[O-])o2)c1 | n | n | n | 70 | n | n
CC1(C)Cc2nc3sc4c(SCC(=O)O)ncnc4c3cc2CO1 | n | n | n | n | n | n
COc1cc(C(=O)N2CCN(Cc3ccccc3C(F)(F)F)CC2)cc(OC)c1OC | n | n | n | n | x | n
Cc1cc(C)c2[nH]c(=O)c(C(c3nnnn3Cc3ccc(F)cc3)N3CCCCCC3)cc2c1 (stereo not given) | x | 69 | x | x | n | x
CC1CCCN(C(=O)C2CCCN(S(=O)(=O)c3cccc4nsnc34)C2)C1 (stereo not given) | n | n | 44.1 | n | n | n
CCCCSc1nc(C)nc2c1c(=O)n(C)c(=O)n2C | n | 63 | n | n | n | n
O=c1[nH]c(=O)n(-c2cccc(Cl)c2)c(O)c1C=NCCO | x | n | x | x | n | x
C[C@@]12C[C@H](O)[C@@H]3[C@H](CCC4=CC(=O)CC[C@]43C)[C@H]1CC[C@H]2c1csc(N)n1 | x | n | x | x | 66 | x
O=C(O)CCCSc1ccccc1 | x | n | x | x | n | x
O=C(COC(=O)c1ccccc1Br)NCCc1ccc(F)cc1 | n | n | n | n | n | n
O=Cc1ccccc1Oc1ccccc1 | n | n | n | n | n | n
N#C/C(=C\c1ccc(F)cc1)c1nc(-c2ccco2)cs1 | n | 61 | n | n | n | n
Cc1onc(-c2ccccc2)c1C(=O)NCc1ccccn1 | n | n | n | n | n | n
CC(=O)Nc1ccc(NS(=O)(=O)c2ccc(C)cc2)c([N+](=O)[O-])c1 | n | n | n | n | n | n
O=C1CCCN1c1cccc(C(F)(F)F)c1 | x | n | x | x | n | x
O=S(=O)(CC(c1ccccc1)N1CCCCC1)c1ccc(Cl)cc1 (stereo not given) | n | n | n | n | n | 47.8
CCc1cc(NCCO)n2nc3nc(C)cc(C)c3c2n1 | x | n | x | x | x | x
Cc1c(NS(=O)(=O)c2ccc(Cl)c(C(=O)OC(C)C(=O)NCc3ccco3)c2)c(=O)n(-c2ccccc2)n1C (stereo not given) | x | n | n | n | n | n
CCC(C)NC(=O)CSc1ncnc2sccc12 (stereo not given) | n | n | 40.3 | n | n | n
COC(=O)c1ccc(Cl)c(NC(=O)CSc2ncn[nH]2)c1 | n | n | n | n | n | n
SMILES | thrombin 1536 | EP2 modulator | FXIIa inh 1536 | FXIa inh 1536 | EP2 antag | hK5 inh
CSc1nc2ccccc2n1Cc1cccc(F)c1 | n | n | n | n | n | n
Cc1ccc(N=Nc2c(O)c3ccccc3[nH]c2=O)c(S(=O)(=O)N(C)C)c1 | n | n | n | n | 48! | n
CCN(CC)C(=O)Cn1cc(C(=O)C(=O)NCc2cccs2)c2ccccc21 | n | n | n | n | n | n
Cn1c(=O)c2[nH]c(CN3CCN(CCO)CC3)nc2n(C)c1=O | x | n | x | x | n | x
CCN(CC)CCCNC(=O)Cn1cnc2ccc(S(=O)(=O)N3CCC(C)CC3)cc2c1=O | n | n | n | n | n | 45
COc1ccc(C2C3=C(CCCC3=O)N(C)C3=C2C(=O)CCC3)cc1OC | x | n | x | x | n | x
O=C(CN1CCC(c2ccccc2F)CC1)Nc1nccs1 | x | n | x | x | n | x
CCOC(=O)C1=C(C)N(C)C(=S)NC1c1ccccc1Cl (stereo not given) | n | n | n | n | n | n
C=C(C)CSc1nnc(-c2ccc(OC)cc2)n1N | n | n | n | n | n | 45.0
Cc1nn(Cc2ccc(C(=O)Nc3nccs3)cc2)c(C)c1Cl | 104 | n | n | n | x | 44
